Laboratory results reported in ChEMBL document CHEMBL4627400, “Discovery of Dihydropyrrolo[1,2-a]pyrazin-3(4H)-one-Based Second-Generation GluN2C- and GluN2D-Selective Positive Allosteric Modulators (PAMs) of the N-Methyl-d-Aspartate (NMDA) Receptor” (J Med Chem, 2020).
Values after ≈ are worked out from the molar mass of the structure shown.

Key:
[1] = Protein binding in rat plasma at 1 uM measured after 60 mins by equilibrium dialysis based LC/MS/MS analysis; type: ADME, cell-free; conditions: read-out: PPB (converted)
[2] = Cmax in C57Bl/6 mouse at 20 mg/kg, ip by LC/MS/MS analysis; type: ADME, organism-based; set-up: dose 20 mg/kg, route intraperitoneal; conditions: in vivo
[3] = Ratio of drug level in brain to plasma in C57Bl/6 mouse at 20 mg/kg, ip by LC/MS/MS analysis; type: ADME, organism-based; conditions: read-out: BPR
[4] = Half life in C57Bl/6 mouse at 20 mg/kg, ip by LC/MS/MS analysis; type: ADME, organism-based; conditions: in vivo
[5] = molecular target: T1, Glutamate NMDA receptor; Grin1/Grin2c (Rattus norvegicus) (UniProt P35439+Q00961); experiment: Positive allosteric modulation of recombinant rat GluN1a/GluN2C receptor expressed in Xenopus laevis oocytes assessed as increase in glycine/L-glutamate-induced channel current at 30 uM by two-electrode voltage clamp method relative to control; type: cell-based
Procedure, shortened: (§1)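 Oocytes expressing rat GluN1/GluN2C or GluN2D, held at −40 mV in HEPES-buffered Ba2+ solution, pH 7.4, 23 °C. Current given as percent of agonist-alone response. Doubling concentration is the concentration giving 2-fold response; reported as […] log. 6–19 oocytes from 2–3 frogs.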

[6] = molecular target: T2, Ionotropic glutamate receptor NMDA 1/2D (Rattus norvegicus) (UniProt P35439+Q62645); experiment: Positive allosteric modulation of recombinant rat GluN1a/GluN2D receptor expressed in Xenopus laevis oocytes assessed as increase in glycine/L-glutamate-induced channel current at 30 uM by two-electrode voltage clamp method relative to control; type: cell-based
Procedure, shortened: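 Oocytes expressing rat GluN1/GluN2C or GluN2D, held at −40 mV in HEPES-buffered Ba2+ solution, pH 7.4, 23 °C. […] Current given as percent of agonist-alone response. […] Doubling concentration is the concentration giving 2-fold response; reported as […] log. 6–19 oocytes from 2–3 frogs.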

[7] = Fraction unbound in rat plasma at 1 uM measured after 60 mins by equilibrium dialysis based LC/MS/MS analysis; type: ADME, cell-free
[8] = Aqueous solubility of the compound at pH 7.4 after 30 mins by nephelometric analysis; type: physicochemical; conditions: buffer
[9] = Drug level in C57Bl/6 mouse plasma at 10 mg/kg, ip measured at 0.25 hrs by LC/MS/MS analysis; type: ADME, organism-based
Procedure, shortened: (§2)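 Fed male mice, 6–8 weeks old, n = 15, 3 per time point. Dosed ip at 10 mg/kg (1 mg/mL) in 50% PEG400/water. […] Brain homogenized 1:4 in water. Samples acetonitrile-precipitated and quantified by LC-MS/MS with verapamil as internal standard.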

[10] = molecular target: T3, Glutamate NMDA receptor; Grin1/Grin2b (Rattus norvegicus, UniProt P35439+Q00960); experiment: Positive allosteric modulation of recombinant rat GluN1a/GluN2B receptor expressed in Xenopus laevis oocytes assessed as increase in glycine/L-glutamate-induced channel current at 10 to 30 uM by two-electrode voltage clamp method relative to control; type: cell-based
Procedure, shortened: (§3)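 TEVC at −40 mV, 23 °C, in 90 NaCl/1 KCl/0.5 BaCl/0.005 EDTA/10 HEPES (mM), pH 7.4. Oocytes expressed rat GluN1/GluN2A or GluN1/GluN2B. […] Some GluN2A oocytes were BAPTA-loaded. 4–17 oocytes from 1–3 frogs.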

[11] = molecular target: T4, Glutamate NMDA receptor; Grin1/Grin2a (Rattus norvegicus, UniProt P35439+Q00959); experiment: Positive allosteric modulation of recombinant rat GluN1a/GluN2A receptor expressed in Xenopus laevis oocytes assessed as increase in glycine/L-glutamate-induced channel current at 10 to 30 uM by two-electrode voltage clamp method relative to control; type: cell-based; procedure, shortened: as §3
[12] = Half life in C57Bl/6 mouse at 10 mg/kg, ip by LC/MS/MS analysis; type: ADME, organism-based; conditions: in vivo
Procedure, shortened: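 Male, fed C57BL/6 mice (6–8 weeks) got a single i.p. dose of 10 mg/kg (1 mg/mL) in 50% PEG400/water. […] Brain was homogenized 1:4 in water. Samples were acetonitrile-precipitated and measured by LC-MS/MS against a verapamil internal standard. Brain:plasma was reported from AUClast.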

[13] = molecular target: Ionotropic glutamate receptor NMDA 1/2D (Rattus norvegicus, UniProt P35439+Q62645)
[14] = Drug level in C57Bl/6 mouse brain at 10 mg/kg, ip measured at 0.25 hrs by LC/MS/MS analysis; type: ADME, organism-based; conditions: read-out: Drug uptake; procedure, shortened: as §2
[15] = Cmax in C57Bl/6 mouse at 10 mg/kg, ip by LC/MS/MS analysis; type: ADME, organism-based; set-up: dose 10 mg/kg, route intraperitoneal; conditions: in vivo
Procedure, shortened: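 Male fed C57BL/6 mice, 6–8 weeks, given 10 mg/kg i.p. (1 mg/mL, 10 mL/kg) in 50% PEG400/water. […] Samples protein-precipitated with acetonitrile, brain homogenised 1:4 in water, quantified by LC-MS/MS with verapamil internal standard.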

[16] = molecular target: Glutamate NMDA receptor; Grin1/Grin2c (Rattus norvegicus, UniProt P35439+Q00961)
[17] = molecular target: T2, Ionotropic glutamate receptor NMDA 1/2D (Rattus norvegicus); experiment: Positive allosteric modulation of recombinant rat GluN1a/GluN2D receptor expressed in Xenopus laevis oocytes assessed as change in […]/0.3 uM L-glutamate-induced channel current at 30 uM by two-electrode voltage clamp method (reference value: 29 +/- 2%); type: cell-based
Procedure, shortened: (§4)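 Oocytes expressing rat GluN1/GluN2C or GluN1/GluN2D, TEVC at −40 mV, pH 7.4, 23 °C. […] 30 μM glycine in all solutions per footnote. Vehicle versus drug compared by paired t-test; mean ± SEM.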

[18] = molecular target: T2, Ionotropic glutamate receptor NMDA 1/2D (Rattus norvegicus); experiment: Positive allosteric modulation of recombinant rat GluN1a/GluN2D receptor expressed in Xenopus laevis oocytes assessed as increase in 10 uM glycine/L-glutamate-induced channel current at 30 uM in presence of NMDAR antagonist DL-APV by two-electrode voltage clamp method relative to control; type: cell-based
Procedure, shortened: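 GluN1/GluN2D oocytes, TEVC at −40 mV. 30 μM compound applied with 10 μM glycine plus 50 μM DL-APV (glutamate-site antagonist).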

[19] = molecular target: T3, Glutamate NMDA receptor; Grin1/Grin2b; experiment: Positive allosteric modulation of recombinant rat GluN1a/GluN2B receptor expressed in Xenopus laevis oocytes assessed as change in 30 to 100 uM glycine/3 uM L-glutamate-induced channel current at 30 uM by two-electrode voltage clamp method (reference value: 79 +/- 1%); type: cell-based; conditions: read-out: %max
[20] = molecular target: T1, Glutamate NMDA receptor; Grin1/Grin2c (Rattus norvegicus); experiment: Positive allosteric modulation of recombinant rat GluN1a/GluN2C receptor expressed in Xenopus laevis oocytes assessed as change in […]/0.3 uM L-glutamate-induced channel current at 30 uM by two-electrode voltage clamp method (reference value: 19 +/- 3%); type: cell-based; procedure, shortened: as §4
[21] = molecular target: T4, Glutamate NMDA receptor; Grin1/Grin2a; experiment: Positive allosteric modulation of recombinant rat GluN1a/GluN2A receptor expressed in Xenopus laevis oocytes assessed as change in 30 to 100 uM glycine/3 uM L-glutamate-induced channel current at 30 uM by two-electrode voltage clamp method (reference value: 46 +/- 5%); type: cell-based
[22] = molecular target: T2, Ionotropic glutamate receptor NMDA 1/2D (Rattus norvegicus); experiment: Positive allosteric modulation of recombinant rat GluN1a/GluN2D receptor expressed in Xenopus laevis oocytes assessed as increase in glycine/10 uM L-glutamate-induced channel current at 30 uM in presence of NMDAR antagonist 7-CKA by two-electrode voltage clamp method relative to control; type: cell-based
[23] = molecular target: T2, Ionotropic glutamate receptor NMDA 1/2D (Rattus norvegicus); experiment: Positive allosteric modulation of recombinant rat GluN1a/GluN2D receptor expressed in Xenopus laevis oocytes assessed as change in 30 uM glycine/0.5 uM L-glutamate-induced channel current at 30 uM by two-electrode voltage clamp method (reference value: 54 +/- 1%); type: cell-based; procedure, shortened: as §4
[24] = molecular target: T1, Glutamate NMDA receptor; Grin1/Grin2c (Rattus norvegicus); experiment: Positive allosteric modulation of recombinant rat GluN1a/GluN2C receptor expressed in Xenopus laevis oocytes assessed as change in 30 uM glycine/0.5 uM L-glutamate-induced channel current at 30 uM by two-electrode voltage clamp method (reference value: 54 +/- 1%); type: cell-based; procedure, shortened: as §4
[25] = molecular target: T3, Glutamate NMDA receptor; Grin1/Grin2b; experiment: Positive allosteric modulation of recombinant rat GluN1a/GluN2B receptor expressed in Xenopus laevis oocytes assessed as change in 30 uM glycine/3 uM L-glutamate-induced channel current at 30 uM by two-electrode voltage clamp method (reference value: 84 +/- 1%); type: cell-based; conditions: read-out: %max
[26] = molecular target: T4, Glutamate NMDA receptor; Grin1/Grin2a; experiment: Positive allosteric modulation of recombinant rat GluN1a/GluN2A receptor expressed in Xenopus laevis oocytes assessed as change in 30 uM glycine/3 uM L-glutamate-induced channel current at 30 uM by two-electrode voltage clamp method (reference value: 40 +/- 4%); type: cell-based
[27] = molecular target: T1, Glutamate NMDA receptor; Grin1/Grin2c (Rattus norvegicus); experiment: Positive allosteric modulation of recombinant rat GluN1a/GluN2C receptor expressed in Xenopus laevis oocytes assessed as increase in glycine/L-glutamate-induced channel current by measuring log of doubling concentration by two-electrode voltage clamp method; type: cell-based; procedure, shortened: as §1

T4 sequence (Q00959 whole entry, other chains not shown): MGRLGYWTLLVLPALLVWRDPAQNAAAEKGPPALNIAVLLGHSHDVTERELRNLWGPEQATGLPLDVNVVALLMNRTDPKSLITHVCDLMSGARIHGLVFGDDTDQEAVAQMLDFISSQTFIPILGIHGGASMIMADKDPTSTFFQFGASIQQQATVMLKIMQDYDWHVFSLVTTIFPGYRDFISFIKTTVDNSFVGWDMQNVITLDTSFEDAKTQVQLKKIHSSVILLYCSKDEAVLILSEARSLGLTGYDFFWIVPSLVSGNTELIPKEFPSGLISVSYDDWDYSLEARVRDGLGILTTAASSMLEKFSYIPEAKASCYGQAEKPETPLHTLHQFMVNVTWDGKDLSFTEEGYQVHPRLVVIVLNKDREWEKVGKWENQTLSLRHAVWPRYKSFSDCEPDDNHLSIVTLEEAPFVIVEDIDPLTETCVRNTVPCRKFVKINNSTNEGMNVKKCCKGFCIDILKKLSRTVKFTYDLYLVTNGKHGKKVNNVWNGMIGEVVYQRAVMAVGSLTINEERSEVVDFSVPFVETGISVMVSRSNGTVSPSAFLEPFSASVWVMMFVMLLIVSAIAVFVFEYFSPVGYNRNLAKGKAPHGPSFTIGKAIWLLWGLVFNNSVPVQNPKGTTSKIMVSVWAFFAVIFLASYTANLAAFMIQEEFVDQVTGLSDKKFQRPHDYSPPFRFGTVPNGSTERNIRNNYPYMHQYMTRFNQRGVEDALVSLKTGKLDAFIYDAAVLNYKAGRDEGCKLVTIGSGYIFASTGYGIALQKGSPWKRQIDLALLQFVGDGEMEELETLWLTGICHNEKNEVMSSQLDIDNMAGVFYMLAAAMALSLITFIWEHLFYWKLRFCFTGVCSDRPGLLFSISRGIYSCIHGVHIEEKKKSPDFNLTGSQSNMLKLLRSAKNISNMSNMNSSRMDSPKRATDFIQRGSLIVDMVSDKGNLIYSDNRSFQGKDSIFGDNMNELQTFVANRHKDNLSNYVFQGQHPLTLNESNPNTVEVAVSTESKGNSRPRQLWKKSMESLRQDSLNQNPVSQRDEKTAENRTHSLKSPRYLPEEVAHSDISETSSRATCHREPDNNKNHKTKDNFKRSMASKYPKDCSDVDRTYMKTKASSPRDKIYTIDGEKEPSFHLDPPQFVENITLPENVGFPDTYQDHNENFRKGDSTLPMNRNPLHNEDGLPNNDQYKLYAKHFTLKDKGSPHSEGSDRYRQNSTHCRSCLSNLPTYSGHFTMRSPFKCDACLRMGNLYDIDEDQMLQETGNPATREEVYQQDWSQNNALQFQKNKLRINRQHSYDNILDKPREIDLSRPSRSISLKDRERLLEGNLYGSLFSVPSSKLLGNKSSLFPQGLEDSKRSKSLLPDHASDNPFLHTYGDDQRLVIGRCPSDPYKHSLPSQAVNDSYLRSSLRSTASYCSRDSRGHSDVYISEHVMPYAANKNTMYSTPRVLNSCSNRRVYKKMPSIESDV
T3 sequence (Q00960 whole entry, other chains not shown): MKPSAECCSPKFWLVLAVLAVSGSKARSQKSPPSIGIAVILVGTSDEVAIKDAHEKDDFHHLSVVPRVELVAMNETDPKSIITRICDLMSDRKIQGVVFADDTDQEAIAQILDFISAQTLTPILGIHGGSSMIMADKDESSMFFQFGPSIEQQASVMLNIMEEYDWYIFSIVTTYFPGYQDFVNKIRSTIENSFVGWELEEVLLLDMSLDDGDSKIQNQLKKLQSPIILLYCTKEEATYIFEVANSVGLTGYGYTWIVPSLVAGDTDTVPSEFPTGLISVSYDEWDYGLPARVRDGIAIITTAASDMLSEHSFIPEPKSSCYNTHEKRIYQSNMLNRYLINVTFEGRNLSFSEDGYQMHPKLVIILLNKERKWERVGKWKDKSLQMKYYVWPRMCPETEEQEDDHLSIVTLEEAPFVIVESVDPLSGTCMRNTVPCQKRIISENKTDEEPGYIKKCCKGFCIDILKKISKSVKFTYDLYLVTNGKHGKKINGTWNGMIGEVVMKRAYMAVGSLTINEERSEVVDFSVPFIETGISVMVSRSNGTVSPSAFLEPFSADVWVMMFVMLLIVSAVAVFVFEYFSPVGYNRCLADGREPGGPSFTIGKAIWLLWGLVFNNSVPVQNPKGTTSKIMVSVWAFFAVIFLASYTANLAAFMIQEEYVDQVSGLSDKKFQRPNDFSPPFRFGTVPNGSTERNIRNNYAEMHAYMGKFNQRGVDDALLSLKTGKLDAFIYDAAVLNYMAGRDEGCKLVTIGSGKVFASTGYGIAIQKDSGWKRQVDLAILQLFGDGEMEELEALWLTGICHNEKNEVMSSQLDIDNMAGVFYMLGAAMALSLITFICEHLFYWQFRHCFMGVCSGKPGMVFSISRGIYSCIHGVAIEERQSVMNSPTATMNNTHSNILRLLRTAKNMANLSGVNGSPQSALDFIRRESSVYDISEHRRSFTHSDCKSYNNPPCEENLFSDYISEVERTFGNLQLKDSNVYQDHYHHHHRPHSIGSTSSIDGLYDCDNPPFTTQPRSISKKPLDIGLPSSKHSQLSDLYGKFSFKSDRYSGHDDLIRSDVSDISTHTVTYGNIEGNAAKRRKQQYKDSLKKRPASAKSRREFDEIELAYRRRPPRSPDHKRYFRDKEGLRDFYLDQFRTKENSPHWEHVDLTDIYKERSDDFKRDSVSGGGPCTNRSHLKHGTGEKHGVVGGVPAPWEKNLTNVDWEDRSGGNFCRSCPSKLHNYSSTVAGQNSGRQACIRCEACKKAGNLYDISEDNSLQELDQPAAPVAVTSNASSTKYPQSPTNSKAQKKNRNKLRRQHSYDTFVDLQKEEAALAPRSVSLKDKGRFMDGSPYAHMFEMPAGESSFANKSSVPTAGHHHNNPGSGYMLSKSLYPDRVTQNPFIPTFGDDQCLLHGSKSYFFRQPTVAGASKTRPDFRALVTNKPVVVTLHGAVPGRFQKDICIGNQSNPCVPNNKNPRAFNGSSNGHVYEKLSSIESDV

## COc1ccc(OCC2c3cc(OC)c(OC)cc3CCN2C(=O)c2cccc(Cl)c2)cc1 (stereo not given)
[1]
  fraction unbound at 1 h, 1 µM: < 0.001
[2]
  Cmax: 2160 nM
[3]
  Kp: 6.7
[4]
  half-life: 1.35 h
[5]
  %max: 230%
[6]
  %max: 220%
[7]
  fraction unbound at 1 h, 1 µM: < 0.0001

## COc1ccc(OCC2c3cccn3CC(=O)N2Cc2cccc(F)c2)cc1 (stereo not given)
[1]
  fraction unbound at 1 h, 1 µM: 0.013
[8]
  solubility kinetic at 0.5 h: 74 µM (≈ 28.2 µg/mL)
[9]
  concentration at 0.25 h: 1830 nM
[10]
  Activity: Not Active
[11]
  Activity: Not Active
[12]
  t1/2: 1.07 h
[13]
  EC50: 3160 nM
[14]
  concentration at 0.25 h: 2500 nM
[5]
  %max: 350%
[15]
  Cmax: 1830 nM
[16]
  EC50: 3160 nM
[6]
  %max: 350%

## COc1ccc(OC[C@H]2c3cccn3CC(=O)N2Cc2cccc(F)c2)cc1
[17]
  %max: 55%
[8]
  solubility kinetic at 0.5 h: 74 µM (≈ 28.2 µg/mL)
[18]
  Activity: 2.5%
[19]
  activity at 30 µM: 77%
[20]
  %max: 48%
[21]
  %max: 53%
[13]
  EC50: 3160 nM
[5]
  %max: 410%
[16]
  EC50: 3160 nM
[22]
  Activity: 0.4%
[6]
  %max: 390%

## COc1ccc(OC[C@H]2c3cccn3CC(=O)N2Cc2cccc(C(F)(F)F)c2)cc1
[8]
  solubility kinetic at 0.5 h: 57 µM (≈ 24.5 µg/mL)
[10]
  Activity: Not Active
[11]
  Activity: Not Active
[13]
  EC50: 794 nM
[5]
  %max: 280%
[16]
  EC50: 794 nM
[6]
  %max: 330%

## COc1ccc(OCC2c3cccn3CCN2C(=O)c2cccc(C(F)(F)F)c2)cc1 (stereo not given)
[8]
  solubility kinetic at 0.5 h: 58 µM (≈ 25 µg/mL)
[10]
  Activity: Not Active
[11]
  Activity: Not Active
[13]
  EC50: 2000 nM
[5]
  %max: 380%
[16]
  EC50: 1580 nM
[6]
  %max: 290%

## COc1ccc(OCC2c3cccn3CCN2C(=O)c2cccc(Cl)c2)cc1 (stereo not given)
[8]
  solubility kinetic at 0.5 h: 36 µM (≈ 14.3 µg/mL)
[10]
  Activity: Not Active
[11]
  Activity: Not Active
[13]
  EC50: 3160 nM
[5]
  %max: 370%
[16]
  EC50: 2510 nM
[6]
  %max: 370%

## COc1ccc(OC[C@@H]2c3cccn3CC(=O)N2Cc2cccc(F)c2)cc1
[8]
  solubility kinetic at 0.5 h: 74 µM (≈ 28.2 µg/mL)
[23]
  %max: 72%
[24]
  %max: 57%
[10]
  Activity: Not Active
[11]
  Activity: Not Active
[25]
  activity at 30 µM: 85%
[5]
  %max: 100%
[6]
  %max: 88%
[26]
  %max: 45%

## COc1ccc(OCC2c3ccc(OC)cc3CC(=O)N2CC(F)(F)F)cc1 (stereo not given)
[10]
  Activity: Not Active
[11]
  Activity: Not Active
[5]
  %max: 330%
[6]
  %max: 160%
[27]
  log(activity): > -4.5
